This is a sample that favours compounds with a hit; in the whole collection about 2.3% have one here.
PLCg1 inh: blocks human PLC-gamma1 enzyme activity; P19174; purified PLC-gamma1, fluorogenic substrate, fluorescence; inhibition, % at 12.2 µM; hit rate 0.84% among 370,000; AID 720700; in the data active = inhibition above about 9.5%
ADAM10 inh: inhibits human ADAM10 | O14672 | recombinant ADAM10, EDANS/DABCYL FRET peptide cleavage, 3 h | inhibition, % at 7 µM | hit rate 0.62% among 370,000;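 active = inhibition above a per-campaign cutoff equal to the mean of compounds falling between control-based bounds plus 3 SD, cut at about 20% in these data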;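 also: 0% = DMSO wells while the 100% control is not disclosed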
PLC-beta3 inh: inhibitors of human phospholipase C beta3; Q01970; Purified PLC-beta3, fluorogenic substrate, fluorescence; inhibition, % at 12.2 µM; hit rate 0.18% among 370,000; in the data active = inhibition above about 11%;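 also: 0% = median of compound wells on plate and 100% = full blocker control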
Tb MetRS inh: Trypanosoma brucei MetRS inhibition; inhibition, % at 11.9 µM; purified T. brucei MetRS, ATP depletion, Kinase-Glo luminescence; hit rate 0.4% among 360,000;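 active = inhibition above a per-plate cutoff of the control wells' mean inhibition plus 3 SD, cut at about 5.5% in these data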;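 also: 0% = DMSO wells median and 100% = median of wells with control inhibitor compound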
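Material: parasite MetRS enzyme / Replication: singlicate, one well per compound / Signal: luminescence of leftover ATP / Schedule: 2 h aminoacylation at 25 °C after 15 min preincubation / Medium: HEPES-MgCl2-KCl buffer plus DTT, spermine, BSA, pyrophosphatase / Doses: 11.9 µM single point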
ADAM17 inh: ADAM17 inhibition, QFRET primary screen | P78536 | recombinant ADAM17, EDANS/DABCYL FRET peptide cleavage | inhibition, % at 6.95 µM | hit rate 0.83% among 370,000 | AID 720648;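 active = inhibition above the mean of compounds lying between control limits plus 3 SD, set per campaign, cut at about 8.5% in these data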;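 also: 0% = DMSO-only wells as the low control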
ADAM10 confirm: confirmation of inhibitors of human ADAM10; shares compounds with ADAM10 inh; ADAM10 QFRET peptide cleavage, EDANS fluorescence; inhibition, % at 6.95 µM; hit rate 1% among 2,100; AID 743208;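 active = inhibition above about 20% chosen separately for each screening run, limit read from the data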;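 also: 0% = DMSO wells and 100% = marimastat wells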
ADAM17 ctr: inhibits human ADAM17 in ADAM10 exosite counter-screen. ADAM17 QFRET peptide cleavage, EDANS fluorescence. inhibition, % at 6.95 µM. hit rate 0.5% among 2,100. shares compounds with ADAM10 inh;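 active = mean triplicate inhibition above the solvent-only control wells' mean plus 3 SD, cut at about 12% in these data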;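 also: 0% = DMSO wells and 100% = marimastat wells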
ADAM10 counter: counter-screen for ADAM17 exosite inhibitors: inhibitors of human ADAM10; AID 743256; inhibition, % at 6.95 µM; shares compounds with ADAM17 inh; recombinant ADAM10, EDANS/DABCYL FRET peptide cleavage, 3 h; hit rate 47% among 2,900;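 active = mean inhibition over the triplicate runs exceeds the activity threshold set in the earlier primary screen, cut at about 20% in these data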;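 also: 0% = DMSO wells and 100% = marimastat wells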
ADAM17 confirm: confirmation of inhibitors of human ADAM17. shares compounds with ADAM17 inh. recombinant ADAM17, EDANS/DABCYL QFRET peptide cleavage. inhibition, % at 6.95 µM. hit rate 65% among 2,900;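 active = mean inhibition across replicates above the hit cutoff set in the primary screen, cut at about 8.5% in these data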;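 also: 0% = DMSO wells and 100% = marimastat wells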
* hit, by the source's call; · = no result given.

SMILES | PLCg1 inh | ADAM10 inh | PLC-beta3 inh | Tb MetRS inh | ADAM17 inh | ADAM10 confirm | ADAM17 ctr | ADAM10 counter | ADAM17 confirm
CC1=Nc2nc(N3CCCCC3)c(C#N)c3c4c(nc(c23)N1)N(c1ccc(C(C)C)cc1)C(=O)C4 | -60.6 | -51.1 | -77.8 | 0.3 | -13.6 | · | · | · | ·
COc1cc(C(=O)c2ccccc2)c(OC)cc1C(=O)Nc1ccc(O)cc1 | 5.9 | 29.9* | 8.2 | -0.5 | 14.8* | -1.2 | 0.5 | 0.1 | 2.9
Cc1cccc(C(O)c2ncc(-c3cccc(C(F)(F)F)c3)[nH]2)c1C (configuration not stated) | 7.9 | 22.5* | 9.1 | -0.2 | 14.7* | 1.9 | -0.2 | 4.7 | 7.1
OC(c1ccc(F)c(F)c1)c1nc(-c2ccc(F)c(Cl)c2)cs1 (configuration not stated) | -3.9 | 21.9* | -9.9 | -0.2 | 8.9* | 7.6 | 2.1 | 35.9* | 15.7*
Cc1ccc2[nH]c3c(=O)n(CC(=O)Nc4ccccc4N4CCN(C)CC4)ncc3c2c1 | -1.7 | -39.2 | -12.9 | -0.1 | -11.6 | · | · | · | ·
Cc1ccc(N2C(=O)[C@@H]3C(C(=O)CCN4C(=O)c5ccccc5C4=O)=NN[C@@H]3C2=O)cc1 | -1.7 | -0.1 | 1.4 | -0.3 | 1.3 | · | · | · | ·
O=C1C=C(c2ccccc2Oc2ccccc2)C[C@@H](c2ccc(F)cc2)C1 | 0.0 | 4.8 | -1.8 | -1.2 | 2.1 | · | · | · | ·
COc1nccnc1NS(=O)(=O)c1ccc(NC(=S)NC(=O)/C=C/c2ccc(F)cc2)cc1 | 4.2 | 23.9* | -1.5 | -0.6 | 10.4* | -1.7 | -0.5 | 8.2 | 6.9
CCOc1cc(/C=C/c2ccc3cccc([N+](=O)[O-])c3n2)cc(Cl)c1O | 8.3 | 25.1* | 9.0 | -1.3 | 15.3* | 0.4 | 0.5 | 11.4 | 5.2
CCC(C)NC(=O)c1cn(-c2cccc(OC)c2)c(=O)c2ccccc12 (configuration not stated) | -1.8 | -5.7 | -3.7 | 0.0 | -3.1 | · | · | · | ·
CCCCCCn1c(=O)n2n(c1=O)C[C@]1(OC(=O)NCc3ccccc3F)CN(S(=O)(=O)c3ccc(C)cc3)C[C@]1(O)C2 | 7.2 | 37.4* | 4.4 | -1.2 | 13.5* | 4.4 | 1.5 | 32.7* | 15.9*
COc1ccc(C(=O)Nc2ccc(Cl)c(S(=O)(=O)Nc3ccccc3OC)c2)cc1 | -1.4 | 20.9* | -1.1 | 0.3 | 12.5* | 3.8 | 2.2 | 40.0* | 22.6*
Cc1ccc(S(=O)(=O)N/N=C/c2ccc(OS(=O)(=O)c3ccc(C)c([N+](=O)[O-])c3)cc2)cc1 | 7.5 | 25.6* | 1.9 | -0.6 | 11.7* | 7.6 | 2.2 | 36.1* | 19.5*
COc1ccc(C(c2c[nH]c3ccccc23)c2c[nH]c3ccccc23)cc1O | -1.5 | 30.9* | -8.4 | 0.1 | 11.4* | 12.7 | 4.0 | 42.6* | 20.2*
O/N=C/c1cc(Br)ccc1OCc1cccc(F)c1 | 5.7 | 27.6* | -2.9 | 0.3 | 11.4* | 4.4 | 0.7 | 17.9 | 9.5*
Cc1ccc(NC(=O)CCC(=O)N/N=C/c2ccccc2O)cc1 | -15.1 | -43.9 | -31.8 | -0.6 | -13.6 | · | · | · | ·
CCOc1ccccc1CNC(=O)CCC(=O)N1Cc2ccccc2Oc2ncccc21 | -0.5 | 2.3 | -6.7 | -0.6 | 0.2 | · | · | · | ·
COc1cc(NC(=O)CN2C(=O)C(c3ccccc3)=NC23CCCCCC3)cc(OC)c1 | 5.1 | 29.5* | 2.8 | -1.2 | 8.7* | 2.5 | 1.4 | 6.0 | 4.6
COc1cccc(C(C)(O)c2nc(-c3ccccc3C)cs2)c1 (configuration not stated) | 2.4 | -1.2 | 2.4 | -0.2 | 2.5 | · | · | · | ·
O=C(NC1=NCCS1)c1cccc(S(=O)(=O)N2CCc3ccccc32)c1 | 2.9 | 9.2 | 2.3 | -0.1 | 4.1 | · | · | · | ·
CC(=NNC(=O)CSc1nnc(-c2ccc(C(C)(C)C)cc2)n1-c1ccccc1)c1cccc2ccccc12 | -0.1 | 22.6* | -0.8 | · | 8.9* | 13.5 | 3.6 | 16.9 | 12.5*
CCCCNC(=O)C(NC(=O)c1ccc2c(c1)OCO2)C(=O)c1ccccc1 (configuration not stated) | -0.3 | -9.6 | 0.3 | -0.5 | -4.8 | · | · | · | ·
COC(=O)[C@]12C[C@H](CC(=O)NCc3cccc(C(F)(F)F)c3)C(=O)N(CCc3ccc(OC)c(OC)c3)C1=C[C@H](C(C)C)O[C@@H]2C1CC1 | 1.0 | 22.3* | 1.3 | · | 12.7* | -0.3 | 0.0 | 22.1* | 8.9*
O=C(c1ccc(C(F)(F)F)cc1)N1CCC(=O)N(C(COCc2ccc(Cl)cc2)Cc2ccccc2)CC1 (configuration not stated) | -0.2 | 20.4* | 4.3 | -0.1 | 9.9* | 3.6 | 1.7 | 13.5 | 8.7*
Oc1ccc(-c2nccs2)cc1 | -6.5 | -114.4 | -6.8 | -0.3 | -35.2 | · | · | · | ·
SMILES | PLCg1 inh | ADAM10 inh | PLC-beta3 inh | Tb MetRS inh | ADAM17 inh | ADAM10 confirm | ADAM17 ctr | ADAM10 counter | ADAM17 confirm
CCOC(=O)C1C2C=CC3(CN(Cc4ccccc4)C(=O)C13)O2 (configuration not stated) | -0.2 | -6.4 | -5.0 | 0.3 | -4.9 | · | · | · | ·
O=C(Oc1cccc(/C=N/Nc2nc(Nc3ccccc3)nc(N3CCOCC3)n2)c1)c1ccco1 | 3.0 | 21.8* | 4.2 | -0.6 | 8.8* | 7.6 | 2.8 | 41.3* | 23.4*
CS(=O)(=O)N1CCN(C(=O)c2csc3ccccc23)CC1 | 3.4 | 4.0 | 6.3 | 0.5 | -2.0 | · | · | · | ·
CN(C)CCn1ccc(O)c(Cc2ccc(Cl)cc2)c1=O | 2.2 | -1.2 | -3.1 | -0.6 | -2.6 | · | · | · | ·
S=C1NCc2cncnc2N1 | -1.0 | -7.5 | -0.6 | 0.4 | -3.9 | · | · | · | ·
CN(C)c1ccc(C(CNC(=O)c2ccccc2Br)c2c[nH]c3ccccc23)cc1 (configuration not stated) | 1.3 | -0.3 | 0.6 | -0.5 | 0.5 | · | · | · | ·
Cc1nnc(SCC(=O)Nc2sc3c(c2C#N)CCCCC3)n1N | -3.0 | 3.9 | -2.0 | -0.9 | -1.7 | · | · | · | ·
COc1cccc(N(C)C(=O)[C@@H](C2CC2)[C@@H](O)c2ccc(Cl)cc2)c1 | 1.4 | 1.6 | 0.7 | · | 1.3 | · | · | · | ·
Cc1ccc(C2CN(C)C3(C(=O)Nc4ccccc43)C23COc2ccccc2C3=O)cc1 (configuration not stated) | 0.6 | 27.0* | 0.6 | -1.6 | 9.6* | 7.5 | 2.8 | 34.9* | 19.1*
